Assay results as given in paper PMC7275135 (Applied Microbiology and Biotechnology, 2020).
Where a SMILES comes first, the peptide text is derived from it.

Legend:
[1] = test system: S. epidermidis ATCC 12228; assay: MIC, microtiter plate assay; assay type: cell-based, Staphylococcus epidermidis; conditions: triplicate
[2] = test system: Gram-positive bacteria; assay: MIC range over the Gram-positive strains; assay type: cell-based; conditions: S. aureus CVCC 546, S. epidermidis ATCC 12228, S. pneumoniae CVCC 2350, S. suis CVCC 3928
[3] = test system: MEECs; assay: Cytotoxicity, MTT assay; assay type: cell-based, mouse; conditions: 256 μg/mL, n = 4
[4] = test system: S. aureus CVCC 546; assay: Membrane depolarization, Rhodamine 123 flow cytometry; assay type: cell-based, Staphylococcus aureus; conditions: 2 h, 10^8 CFU/mL
[5] = test system: intracellular S. aureus CVCC 546; assay: Intracellular antimicrobial activity in MEECs; assay type: cell-based, Staphylococcus aureus; conditions: 24 h treatment, dose-dependent, colony counting
Outline: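 MEECs in antibiotic-free DMEM, seeded at 2.5 × 10^5 cells/mL and grown 24 h, then infected with an equal volume of S. aureus CVCC 546 (2.5 × 10^7 CFU/mL) for 0.5 h. Extracellular bacteria killed with lysostaphin 50 μg/mL for 1 h, then PBS wash.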

[6] = test system: LTA-induced cytokines from RAW 264.7; assay: LTA neutralization, cytokine ELISA; assay type: cell-based, mouse; conditions: RAW 264.7, LTA-stimulated, 25-μg/mL
[7] = test system: S. aureus CVCC 546; assay: S. aureus-induced endometritis model of mice; assay type: in vivo, mouse; conditions: 10-mg/kg

CC[C@H](C)[C@@H]1NC(=O)[C@@H]2CSSC[C@@H](C(=O)N[C@@H](CCCNC(=N)N)C(=O)N[C@@H](CCCCN)C(=O)O)NC(=O)[C@H](CC(N)=O)NC(=O)[C@@H]3CSSC[C@H](NC(=O)[C@H](C)NC(=O)[C@H](C)NC(=O)[C@H](Cc4c[nH]cn4)NC(=O)CNC(=O)[C@H](C(C)C)NC(=O)[C@H](CCCCN)NC(=O)[C@H](Cc4ccccc4)NC(=O)[C@@H]4CCCN4C(=O)[C@H](CO)NC(=O)[C@H](CC(C)C)NC(=O)[C@H](CC(C)C)NC(=O)[C@H](CC(=O)O)NC(=O)[C@@H](NC(=O)[C@@H](NC(=O)[C@H](C)N)[C@@H](C)O)CSSC[C@H](NC(=O)[C@H](Cc4c[nH]c5ccccc45)NC(=O)CNC(=O)CNC(=O)[C@H](CCCNC(=N)N)NC(=O)[C@H](CCCCN)NC(=O)CNC(=O)[C@H](CCCNC(=N)N)NC(=O)[C@H](C)NC1=O)C(=O)N[C@@H](CC(=O)O)C(=O)N[C@@H](CCCCN)C(=O)N[C@@H](CCCNC(=N)N)C(=O)N[C@@H](C)C(=O)N[C@@H](C(C)C)C(=O)N3)C(=O)N[C@@H](C)C(=O)N[C@@H](C)C(=O)N[C@@H](Cc1c[nH]cn1)C(=O)N2 [DLP4] (HELM PEPTIDE1{A.T.C.D.L.L.S.P.F.K.V.G.H.A.A.C.A.A.H.C.I.A.R.G.K.R.G.G.W.C.D.K.R.A.V.C.N.C.R.K}$PEPTIDE1,PEPTIDE1,3:R3-30:R3|PEPTIDE1,PEPTIDE1,16:R3-36:R3|PEPTIDE1,PEPTIDE1,20:R3-38:R3$$$V2.0; N-terminus assumed)
MICs [1]: 14.99 µM
MICs (range over strains) [2]: 3.75~14.99 μM
cell viability toward MEECs [3]: 74.14%

CN[C@H](CC(C)C)C(=O)N[C@H]1C(=O)N[C@@H](CC(N)=O)C(=O)N[C@H]2C(=O)N[C@H]3C(=O)N[C@H](C(=O)N[C@H](C(=O)O)c4cc(O)cc(O)c4-c4cc3ccc4O)[C@H](O)c3ccc(c(Cl)c3)Oc3cc2cc(c3O[C@@H]2O[C@H](CO)[C@@H](O)[C@H](O)[C@H]2O[C@H]2C[C@](C)(N)[C@H](O)[C@H](C)O2)Oc2ccc(cc2Cl)[C@H]1O [vancomycin]
cell viability toward MEECs [3]: 90.15%
Rh 123 fluorescence intensity increased by ([4]; 1 × MIC): 23.1%
Rh 123 fluorescence intensity increased by ([4]; 2 × MIC): 26.6%
killing of S. aureus CVCC 546 in MEEC cells [5]: over 99%
IL-10 increased by [6]: 81.26%
histopathology of uteri (H&E) [7]: Only a small amount of scattered inflammatory cells were observed in part of uterus
